In series [1] the test system is BV-2 (Mus musculus). Briefly: Cytotoxicity against mouse BV2 cells.
Series [2] concerns HT-22. Description: Cytotoxicity against mouse HT22 cells. The format is cell-based. In short, it runs like this:
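MTT viability assay in BV2 and HT22 cells, compounds tested without glutamate.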

Series [3] relates to BV-2 (Mus musculus). Briefly: Antiinflammatory activity in mouse BV2 cells assessed as inhibition of LPS-stimulated NO production at 10 to 100 uM by Griess assay.
For series [4], the system named is HT-22. Briefly: Neuroprotective activity against L-glutamate-induced neurotoxicity in mouse HT22 cells assessed as cell viability at 10 to 100 uM incubated 1 hr prior to L-glutamate-challenge measured after 12 hrs by MTT assay. The format is functional, cell-based. An outline of the steps: (§1)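 Mouse hippocampal HT22 cells seeded at 3 × 10^4 per well in DMEM, pretreated 1 h with compound in DMSO (0.1% final), then exposed to 5 mM L-glutamate; viability by MTT after further 12 h.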

In series [5] the test system is HT-22. Briefly: Neuroprotective activity against L-glutamate-induced neurotoxicity in mouse HT22 cells assessed as GSH-Px activity at 10 uM incubated 1 hr prior to L-glutamate-challenge measured after 12 hrs (reference value: 0.036 +/- 0.001 mU/mg protein). Format: functional.
Series [6] deals with HT-22. Briefly: Neuroprotective activity against L-glutamate-induced neurotoxicity in mouse HT22 cells assessed as GR activity at 100 uM incubated 1 hr prior to L-glutamate-challenge measured after 12 hrs (reference value: 0.94 +/- 0.19 mU/mg protein). The format is functional.
The subject of series [7] is HT-22. Description: Neuroprotective activity against L-glutamate-induced neurotoxicity in mouse HT22 cells assessed as GSH-Px activity at 100 uM incubated 1 hr prior to L-glutamate-challenge measured after 12 hrs (reference value: 0.036 +/- 0.001 mU/mg protein). Format: functional.
Series [8] deals with HT-22. Description: Neuroprotective activity against L-glutamate-induced neurotoxicity in mouse HT22 cells assessed as GR activity at 10 uM incubated 1 hr prior to L-glutamate-challenge measured after 12 hrs (reference value: 0.94 +/- 0.19 mU/mg protein). Format: functional.
Series [9] deals with HT-22. Briefly: Neuroprotective activity in mouse HT22 cells assessed as HO-1 protein expression at 100 uM by Western blotting analysis in presence of PD98059. The format is functional, cell-based. An outline of the steps: (§2)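 HT22 cells treated 30 min (kinases) or 12 h (HO-1) at stated concentrations or times; lysed in RIPA with protease and phosphatase inhibitors, 30 μg protein on 10% SDS-PAGE, PVDF transfer, overnight 4 °C primary antibodies (HO-1, ERK/p-ERK, JNK/p-JNK, p38/p-p38, β-actin), ECL detection.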

Series [10] concerns HT-22. Briefly: Antioxidant activity in mouse HT22 cells assessed as HO-1 protein expression at 100 uM after 6 to 18 hrs by Western blotting analysis. Format: functional, cell-based. In short, it runs like this: as §2
Series [11] concerns HT-22. Description: Neuroprotective activity against L-glutamate-induced neurotoxicity in mouse HT22 cells assessed as cell viability at 100 uM incubated 1 hr prior to L-glutamate-challenge measured after 12 hrs by MTT assay in presence of SnPP. The format is functional, cell-based. An outline of the steps:
as §1

Series [12] relates to HT-22. Description: Neuroprotective activity against L-glutamate-induced neurotoxicity in mouse HT22 cells assessed as GSH/GSSG ratio incubated 1 hr prior to L-glutamate-challenge measured after 12 hrs. The format is functional, cell-based.
The test system of series [13] is HT-22. Briefly: Neuroprotective activity against L-glutamate-induced neurotoxicity in mouse HT22 cells assessed as GR activity at 50 uM incubated 1 hr prior to L-glutamate-challenge measured after 12 hrs (reference value: 0.94 +/- 0.19 mU/mg protein). The format is functional.
The test system of series [14] is HT-22. Description: Neuroprotective activity in mouse HT22 cells assessed as HO-1 protein expression at 100 uM by Western blotting analysis in presence of SP600125. The format is functional, cell-based. An outline of the steps: as §2
Series [15] concerns the target MAP kinase p38 (Mus musculus) (UniProt P47811+O08911+Q9WUI1+Q9Z1B7). Briefly: Induction of p38 phosphorylation in mouse HT22 cells at 100 uM after 0.5 to 12 hrs by Western blotting analysis. The format is cell-based. The following applies: HT-22. In short, it runs like this: as §2
The subject of series [16] is HT-22. Briefly: Neuroprotective activity against L-glutamate-induced neurotoxicity in mouse HT22 cells assessed as SOD activity at 10 uM incubated 1 hr prior to L-glutamate-challenge measured after 12 hrs by xanthine-xanthine oxidase reaction (reference value: 16.10 +/- 0.54 U/mg protein). Format: functional.
Series [17] deals with HT-22. Description: Induction of JNK phosphorylation in mouse HT22 cells at 100 uM after 0.5 to 12 hrs by Western blotting analysis. Format: cell-based. In short, it runs like this: as §2
Series [18] concerns HT-22. Description: Neuroprotective activity against L-glutamate-induced neurotoxicity in mouse HT22 cells assessed as SOD activity at 50 uM incubated 1 hr prior to L-glutamate-challenge measured after 12 hrs by xanthine-xanthine oxidase reaction (reference value: 16.10 +/- 0.54 U/mg protein). Format: functional.
The test system of series [19] is HT-22. Description: Neuroprotective activity against L-glutamate-induced neurotoxicity in mouse HT22 cells assessed as GSH/GSSG ratio at 10 uM incubated 1 hr prior to L-glutamate-challenge measured after 12 hrs (reference value: 1.105 +/- 0.112). Format: functional.
Series [20] deals with HT-22. Briefly: Neuroprotective activity against L-glutamate-induced neurotoxicity in mouse HT22 cells assessed as GSH-Px activity at 50 uM incubated 1 hr prior to L-glutamate-challenge measured after 12 hrs (reference value: 0.036 +/- 0.001 mU/mg protein). The format is functional.
Series [21] deals with HT-22. Description: Neuroprotective activity against L-glutamate-induced neurotoxicity in mouse HT22 cells assessed as GSH/GSSG ratio at 50 uM incubated 1 hr prior to L-glutamate-challenge measured after 12 hrs (reference value: 1.105 +/- 0.112). Format: functional.
Series [22] relates to HT-22. Description: Neuroprotective activity in mouse HT22 cells assessed as HO-1 protein expression at 100 uM by Western blotting analysis in presence of SB203580. The format is functional, cell-based. An outline of the steps:
as §2

The subject of series [23] is HT-22. Description: Neuroprotective activity against L-glutamate-induced neurotoxicity in mouse HT22 cells assessed as SOD activity at 100 uM incubated 1 hr prior to L-glutamate-challenge measured after 12 hrs by xanthine-xanthine oxidase reaction (reference value: 16.10 +/- 0.54 U/mg protein). The format is functional.
Series [24] deals with HT-22. Briefly: Neuroprotective activity against L-glutamate-induced neurotoxicity in mouse HT22 cells assessed as GSH/GSSG ratio at 100 uM incubated 1 hr prior to L-glutamate-challenge measured after 12 hrs (reference value: 1.105 +/- 0.112). Format: functional.
The test system of series [25] is HT-22. Briefly: Antioxidant activity in mouse HT22 cells assessed as HO-1 protein expression at 100 uM by Western blotting analysis. The format is functional, cell-based. The note with it: TDE = time-dependent effect. An outline of the steps: as §2
For series [26], the system named is HT-22. Briefly: Induction of ERK phosphorylation in mouse HT22 cells at 100 uM after 0.5 to 12 hrs by Western blotting analysis. The format is cell-based. In short, it runs like this: as §2
Series [27] deals with HT-22. Description: Antioxidant activity in mouse HT22 cells assessed as HO-1 protein expression after 0.5 to 12 hrs by Western blotting analysis. The format is functional, cell-based. An outline of the steps: as §2

The source made the active and inactive calls. The calls are words filed in the database; no cut-off is given here.

Consider `COc1c(O)ccc(O[C@@H]2O[C@@H](C)[C@H](O)[C@@H](O)[C@H]2O)c1C(=O)OCc1ccccc1O[C@@H]1O[C@@H](C)[C@H](O)[C@@H](O)[C@H]1O`, for which the Activity result in series [1] and in series [2] was “Toxic” throughout. The outcome in series [3] and in series [4] was Active.

Turning to `COc1c(O)ccc(O[C@@H]2O[C@@H](C)[C@H](O)[C@@H](O)[C@H]2O)c1C(=O)OCc1ccccc1O[C@@H]1O[C@H](CO)[C@@H](O)[C@H](O)[C@H]1O`, the Activity result in series [1] and in [2] was “Toxic” throughout. Besides, the outcome in [3] and in [4] was Active.

Consider `COc1c(O)ccc(O[C@@H]2O[C@@H](C)[C@H](OC(C)=O)[C@@H](O)[C@H]2O)c1C(=O)OCc1ccccc1O[C@@H]1O[C@H](CO)[C@@H](O)[C@H](O)[C@H]1O`, for which the Activity is reported as 0.056 mU/mg in series [5]; 1.14 mU/mg in [6]; 0.059 mU/mg in series [7]; 0.72 mU/mg in series [8]; “Toxic” in series [1]; “Toxic” in series [2]. Besides, the Activity result in series [12] was “Dose-dependent effect”; in series [13] it was 0.9 mU/mg; in series [16], 29.78 U/mg; in series [18], 29.05 U/mg; in series [20] it was 0.055 mU/mg; in series [23] it was 30.71 U/mg. Further, the Activity entry in [25] was “tde”; in series [27], “Dose-dependent effect”. In addition, the result in [9], in [11], in [15] and in [17] was inactive. Also, the outcome in [10], in series [14], in [22], in series [3], in [26] and in series [4] was Active. For the same compound, the Ratio in [19] worked out at 1.594; in series [21], 2.3; in [24] it was 2.824.

As to `C[C@@H]1O[C@@H](Oc2ccc(O)c(O)c2C(=O)OCc2ccccc2O[C@@H]2O[C@H](CO)[C@@H](O)[C@H](O)[C@H]2O)[C@H](O)[C@H](O)[C@H]1O`, the Activity result in series [1] and in series [2] was “Toxic” throughout. Moreover, the outcome in [3] was Active.

For `COc1ccc(O[C@@H]2O[C@@H](C)[C@H](O)[C@@H](O)[C@H]2O)c(C(=O)OCc2ccccc2O[C@@H]2O[C@H](CO)[C@@H](O)[C@H](O)[C@H]2O)c1O`, the Activity result in series [1] and in series [2] was “Toxic” in each case. Further, the outcome in series [3] and in series [4] was Active.

Take `O=C(OCc1ccccc1O[C@@H]1O[C@H](CO)[C@@H](O)[C@H](O)[C@H]1O)c1c(O)cccc1O[C@@H]1O[C@H](CO)[C@@H](O)[C@H](O)[C@H]1O`: the Activity result in series [1] and in [2] was “Toxic” in each case. Also, the outcome in series [3] was Active.

The record behind these values is ChEMBL document CHEMBL3091281, “Neuroprotective benzyl benzoate glycosides from Disporum viridescens roots in HT22 hippocampal neuronal cells” (J Nat Prod, 2013).
